Screens (PubChem BioAssay)
PglD inh: C. jejuni PglD acetyltransferase inhibitors, primary screen, biochemical, DTNB colorimetric, single point | purified PglD enzyme, DTNB colorimetric CoA detection | UDP-N-acetylbacillosamine N-acetyltransferase PglD (Campylobacter jejuni) | inhibition, % at 12.5 µM | 360,000 tested, 0.098% active; in the data active means inhibition above about 16%, passing the limit was not always enough
Cneo AK release: Cryptococcus neoformans cell lysis inducers, primary screen, AK release luminescence, single concentration. C. neoformans lysis, adenylate kinase release luminescence, 4 h; normalised: neutral wells 0, clomiphene wells 100. lysis activity, % at 15 µM. 360,000 tested, 0.2% active. AID 651654, 2012;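 active means mean lysis activity across replicates of at least 80%, whatever share of replicates individually reach that level; inactive means mean lysis activity below 80%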
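read-out = cell lysis signal | test system = log-phase Cryptococcus neoformans yeast cells | input = cells at 5 × 10^6 per mL | medium = fresh YPD growth medium | signal = luminescent adenylate kinase detection reagent | timing = 4 h at 37 °C static, read 1 h later | dosing = single dose | controls = Clomiphene as positive lysis control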
CAL PDZ FP-1: CAL PDZ peptide-binding inhibitors, primary screen, biochemical, fluorescence polarization, Cer-tagged CAL PDZ, HTS | inhibition, % at 20 µM | purified CAL PDZ, TMR-peptide fluorescence polarization, 1 h | 330,000 tested, 0.02% active | Golgi-associated PDZ and coiled-coil motif-containing protein (Homo sapiens), Q9HD26;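 active means highest replicate inhibition of at least 40%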;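 further: plate controls were DMSO neutral control wells for no effect and unlabeled competitor peptide control wells for full effect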
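Test system: purified CerCALP PDZ construct; Compound dosing: one concentration, 20 µM compound; Also added: TMR-labelled reporter peptide T*-PRC34 bound in PDZ groove; Read-out: inhibition from polarization loss; Controls: unlabelled peptide and DMSO controls; Signal: FP readout, S and P plane fluorescence; Incubation: 1 h at RT.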
CAL PDZ FP-2: untagged CAL PDZ binding inhibitors, primary screen, biochemical, fluorescence polarization, HTS. Golgi-associated PDZ and coiled-coil motif-containing protein (Homo sapiens), Q9HD26. purified CAL PDZ, TMR-peptide fluorescence polarization, 1 h. inhibition, % at 24.9 µM. 300,000 tested, 0.92% active. AID 602252, 2012;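 active means mean inhibition of at least 30% with at least half of replicates also reaching 30%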;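 further: 0% = DMSO neutral control and 100% = excess unlabeled competitor peptide PRC23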
miR-122 sensor: miR-122 Renilla sensor signal increase in Huh7, primary screen, miR-122 inhibitor project, cell-based, single point, plate reader; 340,000 tested, 0.3% active; Huh7 miR-122 Renilla luciferase sensor, 48 h; neutral wells = 0, positive control = 100; activation (reporter increase), % at 12.5 µM;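 active means mean replicate activation score at least 90 and every replicate individually at or above 90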;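 further: higher luciferase means less miR-122 activity so hits act as miR-122 inhibitors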
* hit, by the source's call; ? = inconclusive; nt = not tested or not shown; ! = not active in a repeat; [ ] = dose if it differs, or a comment. Compounds with a hit are over-represented: about 1.1% of the library has one in this group of screens.

SMILES	PglD inh	Cneo AK release	CAL PDZ FP-1	CAL PDZ FP-2	miR-122 sensor
COc1ccc(-c2nc(CS(=O)CC(=O)NC(C)CCc3ccccc3)c(C)o2)cc1OC (stereo unspecified)	-2	-1	0	45*	6
COc1ccc(NC(=O)CCS(=O)(=O)c2ccccc2Cl)cc1S(=O)(=O)Nc1ccc(Cl)cc1	nt	nt	-1	0	nt
CS(=O)(=O)Nc1ccc(C2=NN(C(=O)c3ccco3)C(c3ccccc3)C2)cc1 (stereo unspecified)	nt	nt	-2	-6	-9
CCCCNS(=O)(=O)c1ccc2nc(SCC(=O)Nc3ccccc3Cl)[nH]c2c1	nt	nt	-3	-1	nt
COc1cc(/C=N/NC(N)=S)cc(Br)c1OCc1ccccc1F	nt	nt	-1	124*	nt
COC(=O)C[C@@H]1CC[C@@H]2[C@H](COc3ccc(NC(=O)c4cc(C)on4)cc3C(=O)N2C)O1	0	-4	nt	nt	0[16.7 µM]
COc1ccc(C)cc1S(=O)(=O)N1CCCC(C(=O)NC2CC2)C1 (stereo unspecified)	1	2	0	36*	-4
O=C(Nc1ccccc1)N1C[C@@H]2[C@H](c3ccccc31)[C@@H](CO)N2C(=O)c1ccccn1	3	-2	nt	nt	-12[16.7 µM]
C[C@@H]1CCCCO[C@@H](CN(C)Cc2ccncc2)[C@@H](C)CN([C@H](C)CO)C(=O)c2cc(NC(=O)c3ccncc3)ccc2O1	1	93*	nt	nt	-4[16.7 µM]
C[C@@H]1CN([C@@H](C)CO)C(=O)c2cccc(NC(=O)Nc3ccccc3)c2O[C@H]1CN(C)S(=O)(=O)c1cn(C)cn1	3	97*	nt	nt	17[16.7 µM]
CC(=O)N1CCc2cc(S(=O)(=O)NCCCN3CCN(Cc4ccccc4)CC3)ccc21	-3	-2	0	nt	302*
Cc1cc(OCC(=O)N(Cc2ccco2)c2c(N)n(Cc3ccccc3)c(=O)[nH]c2=O)ccc1Cl	-5	0	0	74*	nt
Cn1nc(C(=O)Nc2nc(-c3ccccn3)cs2)c2ccccc2c1=O	-1	1	-2	85*	-3
CCC(SC1=N/C(=C/c2ccccc2)C(=O)N1c1ccccc1)C(=O)Nc1cc(C)on1 (stereo unspecified)	-2	0	-1	nt	341*
COc1ccc(-c2cc3c(=O)n(CC(=O)NCc4ccc(F)cc4)ncn3n2)cc1	-4	-1	-1	50*	1
Cc1c(C)c2ccc(OC(C)C(=O)NCCCn3ccnc3)c(C)c2oc1=O (stereo unspecified)	-2	0	0	71*	6
COc1ccc(NS(=O)(=O)c2ccc3oc(=S)[nH]c3c2)cc1	nt	nt	-1	31*	nt
COC(=O)c1c(CC[C@@H](CO)NC(=O)N[C@H](Cc2ccccc2)Cn2cc(-c3ccccc3N)nn2)oc(C(C)=O)c1C(=O)OC	nt	8	nt	nt	nt
Cc1ccc(S(=O)(=O)N2CCC3(CC2)OCCN3S(=O)(=O)c2cccs2)cc1	8	-2	-1	nt	?
CCOC(=O)Cn1c(=O)oc2cc(S(=O)(=O)N(CCN(C)C)Cc3ccccc3)ccc21	1	-4	0	-2	-2
O=C(N[C@H]1CC[C@@H](CCn2cc(C3(O)CCCC3)nn2)O[C@H]1CO)C1CCCC1	2	-6	nt	nt	6[16.7 µM]
CCCC(O)(CCN1CCOCC1)c1ccc(Cl)cc1 (stereo unspecified)	-6	10	19	41*	-17
C[C@H](CO)N1C[C@H](C)[C@H](CN(C)C)Oc2ccc(NC(=O)Nc3ccc(C(F)(F)F)cc3)cc2C1=O	4	-1	nt	nt	-5[16.7 µM]
Cc1ccccc1N(C(=O)CCCC(=O)Nc1ccccn1)C(C(=O)NC1CCCC1)c1ccc(O)cc1 (stereo unspecified)	1	2	-2	-3	132*
Cc1ccc2nc(-c3ccc(NC(=O)CSc4nc(N)cc(=O)[nH]4)cc3)sc2c1	-3	-10	0	54*	-1
SMILES	PglD inh	Cneo AK release	CAL PDZ FP-1	CAL PDZ FP-2	miR-122 sensor
C[C@H](CO)N1C[C@H](C)[C@H](CN(C)Cc2ccc(C(=O)Nc3ccccc3N)cc2)Oc2ccc(NS(=O)(=O)c3ccc(F)cc3)cc2CC1=O	0	-7	nt	nt	162*[16.7 µM]
C[C@@H]1CN([C@H](C)CO)C(=O)c2cc(NS(=O)(=O)c3ccc(F)cc3)ccc2O[C@H]1CN(C)S(=O)(=O)c1ccc(F)cc1	8	1	nt	nt	5[16.7 µM]
CO[C@@H]1CN(C)C(=O)c2cc(NC(=O)Nc3c(C)noc3C)ccc2OC[C@@H](C)N(CC2CC2)C[C@H]1C	-1	1	nt	nt	nt
CC(=O)Nc1cccc(C(=O)N/N=C/c2ccc(F)cc2)c1	nt	nt	-2	-4	nt
C[C@H]1CN([C@@H](C)CO)C(=O)c2cc(-c3ccncc3)cnc2O[C@H]1CN(C)C(=O)c1ccncc1	-2	-2	nt	nt	-7[16.7 µM]
C[C@@H]1CN([C@H](C)CO)C(=O)c2cccc(NC(=O)C3CC3)c2O[C@H]1CN(C)CC1CCCCC1	-3	0	nt	nt	37[16.7 µM]
O=C(Cc1ccccc1)NNC(=O)Nc1cccc(Cl)c1	5	-1	nt	-2	8
CN1C(=O)c2cc(NS(C)(=O)=O)ccc2OC[C@H]2O[C@@H](CC(=O)NC3CCCCC3)CC[C@H]21	4	-2	nt	nt	nt
CC(C)NC(=O)N(C)C[C@H]1OCCCC[C@@H](C)Oc2ccc(NC(=O)c3ccccc3)cc2C(=O)N([C@H](C)CO)C[C@H]1C	-1	-1	nt	nt	-5[16.7 µM]
Cc1ccc(NS(=O)(=O)c2ccc3c(c2)NC(=O)CO3)c(C)c1	-2	0	0	-6	12
CC1CCN(C(=S)c2ccc(O)cc2)CC1	0	-3	0	nt	248*
C[C@@H]1CN([C@@H](C)CO)C(=O)c2c(c3ccccc3n2C)-c2ccccc2CO[C@@H]1CN(C)C(=O)[C@@H]1CCCN1C	2	-4	nt	nt	nt
CCOC(=O)C1=C(C)C/C(=N\NC(=O)c2ccccc2O)CC1	nt	nt	-1	86*	nt
CCSc1ccc(C(=O)Nc2ccc(Br)cn2)cc1[N+](=O)[O-]	nt	nt	0	39*	nt
CCOc1ccc(NS(=O)(=O)c2cc(NC(=O)CCC(=O)c3cccs3)ccc2Cl)cc1	nt	nt	0	-1	nt
O=C(C[C@@H]1C=C[C@@H](NC(=O)Nc2cc(F)ccc2F)[C@H](CO)O1)NCCCN1CCOCC1	3	103*	nt	nt	-5[16.7 µM]
O=C(NCC(c1ccco1)N1CCCC1)c1sc2cc(F)ccc2c1Cl (stereo unspecified)	-10	0	-2	2	5
COc1ccc([C@H]2C=C(C(=O)N3CCN(Cc4ccc5c(c4)OCO5)CC3)O[C@@H](OCc3ccc(CO)cc3)C2)cc1	4	-2	nt	nt	nt
Cc1ccc(-c2nc(N)n(C(=O)c3cccs3)n2)cc1	2	8	10	83*	-3
CC(C)NC(=O)COc1cccc2ccccc12	nt	nt	0	-6	nt
